# Bioassay records: PubChem BioAssay, Sanford-Burnham Center for Chemical Genomics
# Most compounds without a hit are left out; they make up all but 0.77% or so of the library.
# mIAP inh: blocks mouse intestinal alkaline phosphatase; purified mouse IAP, CDP-Star luminescence, 30 min; inhibition, % at 10 µM; actives 0.2% (n = 330,000);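 active = inhibition of at least 40% at 10 µM in the primary screen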;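 also: plate controls were DMSO with enzyme for no effect and no enzyme wells for full effect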
# bIAP activator: increases bovine intestinal alkaline phosphatase activity; purified bovine IAP, CDP-star luminescence, 30 min; active compounds read high; fold of DMSO-control signal, blank-subtracted; activation factor at 20 µM; actives 0.17% (n = 200,000); AID 1016;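 active = activation factor of 2 or more at 20 µM, a signal rise over negative controls twice the positive control's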
# hIAP act: increases human intestinal alkaline phosphatase activity; P09923; purified human IAP, CDP-Star luminescence, 30 min; active compounds read high; 1 = vehicle-only enzyme, 0 = enzyme-free background; activation factor at 10 µM; actives 0.16% (n = 330,000);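 active = activation factor of the enzyme at least 2-fold when tested at 20 µM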
# Target sequence (P09923 whole entry, looked up): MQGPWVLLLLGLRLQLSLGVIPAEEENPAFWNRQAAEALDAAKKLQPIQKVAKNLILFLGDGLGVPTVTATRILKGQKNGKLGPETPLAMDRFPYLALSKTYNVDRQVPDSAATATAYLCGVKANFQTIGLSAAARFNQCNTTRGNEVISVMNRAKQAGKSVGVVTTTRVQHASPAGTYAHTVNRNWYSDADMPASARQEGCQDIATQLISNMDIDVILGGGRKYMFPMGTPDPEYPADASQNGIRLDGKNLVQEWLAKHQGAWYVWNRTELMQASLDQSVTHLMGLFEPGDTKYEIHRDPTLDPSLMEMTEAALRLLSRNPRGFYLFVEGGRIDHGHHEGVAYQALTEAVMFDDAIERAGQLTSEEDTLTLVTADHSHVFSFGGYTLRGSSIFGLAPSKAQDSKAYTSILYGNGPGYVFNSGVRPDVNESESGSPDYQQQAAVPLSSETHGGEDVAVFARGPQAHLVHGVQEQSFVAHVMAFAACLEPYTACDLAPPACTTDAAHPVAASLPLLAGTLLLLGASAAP
# bIAP inhibitor: intestinal alkaline phosphatase (bovine) inhibition; AID 1019; inhibition, % at 20 µM; 190,000 tested, under 10 active; purified bovine IAP, CDP-star luminescence, 30 min;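 active = over 50% inhibition of intestinal alkaline phosphatase at 20 µM in the single-dose screen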
#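 test system = bovine IAP enzyme | medium = DEA buffer 100 mM, pH 9.8, with MgCl2 1.0 mM, ZnCl2 0.02 mM | detection = luminescence | dosing = single compound dose of 20 µM, 2% DMSO final | incubation = 30 min reaction at room temperature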
# mIAP activ: mouse IAP activation. muIAP, CDP-Star luminescence, 30 min; active compounds read high; 1 = vehicle-only enzyme signal, 0 = enzyme-free wells. activation factor at 10 µM. actives 0.24% (n = 330,000);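 active = activation factor of at least 2 at 20 µM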
#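 Assay system: mouse IAP enzyme; reagent: chemiluminescent substrate CDP-Star; dosing: test compounds delivered from DMSO solution; schedule: 30 min at room temperature; measured by: luminescence from enzymatic CDP-Star hydrolysis; controls: DMSO-only wells and no-enzyme negative control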
# hIAP inh: blocks human intestinal alkaline phosphatase | P09923 | purified IAP, CDP-Star luminescence, 30 min | inhibition, % at 10 µM | actives 0.12% (n = 330,000) | AID 2544;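 active = inhibition reaching a set limit with compound at 10 µM in the primary screen, cut at about 35% in these data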;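 also: plate controls were DMSO wells with enzyme for no effect and no-enzyme buffer wells for full effect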
# An asterisk follows results filed as active; nt = not tested or not shown.
SMILES,mIAP inh,bIAP activator,hIAP act,bIAP inhibitor,mIAP activ,hIAP inh
N#C/C(=C\c1ccccc1Cl)C(=O)NC(=O)Oc1ccccc1,0,0.9,0.89,9,1,11
COC(=O)c1cccc(NC(=O)NC23CC4CC(CC(C4)C2)C3)c1,-156,1,0.98,2,2.6*,2
CCN1C(=O)c2ccc(C(=O)Nc3cccc(C(=O)O)c3)cc2C1=O,-2,nt,0.8,nt,1,20
S=C(NCc1ccccc1)Nc1ccc(Cl)cc1,-72,0.9,0.91,12,1.7,9
CCN(C[C@H]1N[C@@](CC)(C(=O)OC)[C@H]2C(=O)N(C)C(=O)[C@@H]12)C(=O)Nc1ccccc1,-6,nt,1.1,nt,1.1,-13
CCOC(=O)CSc1c(-c2ccc(Cl)cc2)[nH]c2ccccc12,3,0.9,1,8,0.97,-4
CCOc1ccc(N(CC(=O)Nc2ccc(C)c(C)c2)S(=O)(=O)c2c(C)noc2C)cc1,-108,0.9,1,8,2.1*,-4
S=C(NCc1ccccc1)NC1CCCc2ccccc21 (stereo unspecified),-157,1,1,-3,2.6*,-4
COc1ccc(Oc2nc(-c3cccnc3)nc3ccccc23)cc1,4,nt,0.91,nt,0.96,10
Cc1ccc(-n2ncc3c(NNC(=O)c4ccco4)ncnc32)c(C)c1,-2,1.5,3*,-46,1,-198
COCC(C)NS(=O)(=O)c1ccc(C(=O)NC(Cc2ccccc2)c2ccccc2)cc1 (stereo unspecified),-106,nt,1,nt,2.1*,0
COC(=O)c1ccc(/C=N/OCC(=O)NCc2ccc(F)cc2)cc1,2,1,1.1,3,0.97,-11
COc1ccc(C[C@H]2CN3C(=NC[C@@H]3Cc3ccccc3)N2CCNC(=O)CCC2CCCCC2)cc1,1,2.1*,0.91,-105,0.99,9
Cc1ccc(SCCNC(=S)Nc2cc(C)cc(C)c2)cc1,-232,0.6,0.89,40,3.3*,11
CC(C)c1ccc(NC(=S)NC2CCCCCC2)cc1,-224,1,1.3,1,3.2*,-26
COc1ccc2c(c1)c(=O)cc(C)n2CC(=O)NCc1ccco1,-1,5.3*,1.1,-430,1,-9
CCN(CC)CCNc1ncnc2c1[nH]c1ccc(OC)cc12,-11,nt,1.1,nt,1.1,-12
S=C(NCCNCc1ccccc1)NC1CCCCC1,-109,0.9,1.1,5,2.1*,-10
Cc1ccc(C)c(NC(=S)NCCSc2ccc(Cl)cc2)c1,-87,0.6,1.1,36,1.9,-5
CC[n+]1c(/C=C/N(C)c2ccccc2)oc2ccc(Cl)cc21,2,1,1,-2,0.98,-2
CCOC(=O)c1ccc(NC(=S)NCc2ccc(F)cc2)cc1,-131,nt,0.94,nt,2.3*,6
Nc1ncnc2c1ncn2[C@@H]1O[C@H](CNC(=O)[C@@H](N)COCc2ccccc2)[C@@H](O)[C@H]1O,13,nt,nt,nt,0.87,nt
O=C(Nc1nc(-c2ccco2)c(-c2ccco2)s1)c1cnccn1,44*,nt,1.2,nt,0.56,-21
Cc1ccc(S(=O)(=O)NCCc2ccncc2)cc1[N+](=O)[O-],14,nt,0.94,nt,0.86,6
C[C@H](CO)N1C[C@H](C)[C@@H](CN(C)C(=O)Nc2ccc3c(c2)OCO3)Oc2ccc(NC(=O)Nc3ccc4c(c3)OCO4)cc2C1=O,-139,nt,1.2,nt,2.4*,-15
SMILES,mIAP inh,bIAP activator,hIAP act,bIAP inhibitor,mIAP activ,hIAP inh
Cc1cc(S(=O)(=O)N2CCOCC2)ccc1OCC(=O)NCc1ccccn1,-4,nt,0.93,nt,1,7
CN(CCCNC(=O)c1ccccc1F)CCCNC(=O)c1ccccc1F,-5,nt,1.1,nt,1,-6
S=C(NCc1ccco1)Nc1ccc(Cl)c(Cl)c1,-130,0.8,1.1,24,2.3*,-11
N#Cc1ccc(NC(=O)Nc2ccc(Oc3ccc(NC(=O)Nc4ccc(C#N)cc4)cc3)cc2)cc1,-144,nt,1.1,nt,2.4*,-12
COc1cccc(-c2c(C(=O)N/N=C(\C)c3cccnc3)nnn2-c2nonc2N)c1,4,nt,0.92,nt,0.96,8
COc1ccc(-c2noc(N3CCC(C(=O)NCCCN4CCCC(C)C4)CC3)n2)cc1 (stereo unspecified),3,nt,0.93,nt,0.97,7
CC(=O)c1cccc(NC(=S)NCc2ccccc2)c1,-2,nt,1.1,nt,1,-5
Cc1ccc(NC(=O)Cc2nnc(SCC(=O)NC3CCCC3)n2C)c(C)c1,5,nt,0.92,nt,0.95,8
CCN(CC)S(=O)(=O)c1ccc(C)c(NC(=S)NC2CCCCC2)c1,-104,nt,1,nt,2*,-3
COC(=O)CN=Cc1c(O)n(-c2ccc(Cl)cn2)c(=O)c2ccccc12,-3,1.1,1,-6,1,-4
CCn1cc(CN2CCC(C(=O)Nc3cccc(-c4cccc(OC)c4)c3)CC2)cn1,-1,nt,1.1,nt,1,-13
N/C(=N\c1nc2ccccc2o1)NC(=O)c1ccccc1Br,-9,nt,1.1,nt,1.1,-6
CCN1/C(=C\C=C2\C(=O)N(C)C(=S)N2C)Sc2ccccc21,15,0.6,0.63,35,0.85,37*
CCCN1C=CC(=C/C=C(\C#N)C(=O)OCC)C=C1,26,0.5,0.63,49,0.74,37*
S=C(NCc1ccccc1)NCc1ccc(CNC(=S)NCc2ccccc2)cc1,-222,0.6,1.4,38,3.2*,-44
CC1CC1C(=O)OCC(=O)N(C)c1c(N)n(Cc2ccccc2)c(=O)[nH]c1=O (stereo unspecified),5,nt,1.1,nt,0.95,-9
COc1ccc(C)cc1NC(=O)CCS(=O)(=O)c1cc2c(cc1Cl)NC(=O)CO2,-4,nt,0.83,nt,1,17
O=[N+]([O-])c1ccc(Cl)c2c1C1C=CCC1C(c1ccccn1)N2 (stereo unspecified),19,0.8,0.97,18,0.81,3
NS(=O)(=O)c1cccc(NC(=O)COC(=O)CNC(=O)c2ccc(-c3ccccc3)cc2)c1,4,nt,1.1,nt,0.96,-12
O=c1oc2cc([N+](=O)[O-])ccc2nc1/C=C(\O)c1cccc(Br)c1,18,nt,0.77,nt,0.82,23
CC1CCN(CCc2nc3cc(NC(=O)NC4CCCCC4)ccc3n2C)CC1,-34,2.5*,1,-146,1.3,-3
COc1ccccc1NS(=O)(=O)c1cccc(NC(=O)Nc2cccc(Cl)c2)c1,-124,0.9,1.1,10,2.2*,-6
COc1cc([N+](=O)[O-])cc(/C=N/NC(=O)CSc2ccccn2)c1O,29,nt,1,nt,0.71,-4
COc1ccc(C2Nc3ccccc3C(=O)N2O)cc1CN1CCOCC1 (stereo unspecified),10,2*,1.1,-100,0.9,-8
CCCCn1c(N)c(N(CC(C)C)C(=O)C2CC(=O)N(Cc3ccco3)C2)c(=O)[nH]c1=O (stereo unspecified),2,nt,1.1,nt,0.98,-11
